Only some compounds are listed: those with a hit (about 2.3% of all), similar ones and a draw of the others.
TRPC6 act = activators of mouse TRPC6 channel; Q61143; HEK293-TRPC6 membrane potential dye fluorescence; active compounds read high; B-score at 10 µM; actives 0.13% (n = 310,000); AID 2550;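 active means B-score of the integrated fluorescence ratio above library mean plus 3 SD, and starting fluorescence ratio within library mean plus 5 SD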;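 further: higher score means more depolarization so channel activation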
Target sequence (Q61143 whole entry, looked up): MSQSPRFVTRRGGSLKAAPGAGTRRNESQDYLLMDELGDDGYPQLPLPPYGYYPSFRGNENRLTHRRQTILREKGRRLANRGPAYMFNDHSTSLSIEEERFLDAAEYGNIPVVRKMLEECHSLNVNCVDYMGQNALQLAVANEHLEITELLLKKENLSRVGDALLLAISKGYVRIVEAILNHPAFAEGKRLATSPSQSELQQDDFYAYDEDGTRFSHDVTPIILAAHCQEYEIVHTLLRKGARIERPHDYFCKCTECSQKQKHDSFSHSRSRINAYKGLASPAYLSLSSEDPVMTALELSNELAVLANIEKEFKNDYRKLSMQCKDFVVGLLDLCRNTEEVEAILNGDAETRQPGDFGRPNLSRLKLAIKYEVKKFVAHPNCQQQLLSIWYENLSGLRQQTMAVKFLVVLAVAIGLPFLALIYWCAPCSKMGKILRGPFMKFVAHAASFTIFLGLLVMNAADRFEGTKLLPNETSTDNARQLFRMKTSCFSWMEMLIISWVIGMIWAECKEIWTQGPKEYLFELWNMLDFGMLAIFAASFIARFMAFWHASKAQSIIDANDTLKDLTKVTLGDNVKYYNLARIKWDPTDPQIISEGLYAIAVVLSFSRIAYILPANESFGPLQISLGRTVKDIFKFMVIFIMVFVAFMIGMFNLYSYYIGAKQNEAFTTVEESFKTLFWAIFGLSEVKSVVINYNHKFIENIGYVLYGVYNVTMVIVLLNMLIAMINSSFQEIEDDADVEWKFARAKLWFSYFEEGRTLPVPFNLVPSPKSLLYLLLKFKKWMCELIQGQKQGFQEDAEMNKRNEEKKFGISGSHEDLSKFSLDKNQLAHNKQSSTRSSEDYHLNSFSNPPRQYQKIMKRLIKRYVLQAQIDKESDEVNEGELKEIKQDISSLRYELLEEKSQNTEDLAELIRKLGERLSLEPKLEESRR
TRPC4 inh = TRPC4 (mouse) channel inhibition | Q9QUQ5 | HEK293 TRPC4beta/mu-opioid, DAMGO-evoked Fluo4 calcium flux; active compounds read low | B-score at 10 µM | actives 0.39% (n = 300,000) | AID 2247;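 active means B-score over 3 SD under the library average, no early fluorescence shift, positive overall ratio signal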
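Assay system: HEK293 cells with stable TRPC4beta plus mu-opioid receptor expression; Probe or stimulus: DAMGO in two steps, submaximal then maximal; Dosing: single-point compound dosing; Measured by: Fluo4 calcium-dye fluorescence, kinetic read; Read-out basis: B score from integrated Fluo4 fluorescence ratio.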
TRPC4 potent = allosterically enhances the mouse TRPC4 cation channel; Q9QUQ5; B-score at 10 µM; actives 0.42% (n = 310,000); AID 2227; HEK293 TRPC4beta/mu-opioid, DAMGO EC20, Fluo-4 Ca2+ flux; active compounds read high;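 active means B-score of calcium response area above 5 SD of library B-scores, with initial fluorescence ratio within 5 SD of library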;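 further: B-score of integrated fluorescence ratio over time as area under calcium response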
TRPC6 inhibitor = inhibitors of mouse TRPC6 channel | Q61143 | HEK293-TRPC6, membrane potential dye, ACh-evoked depolarization; active compounds read low | B-score at 10 µM | actives 1.1% (n = 310,000);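 active means B-score under library mean minus 3 SD, initial fluorescence not abnormally high, positive integrated signal ratio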;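 further: B-score derived from integrated fluorescence ratio over the kinetic read; more negative B-score means stronger inhibition of depolarization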
TRPC4 act = TRPC4 (mouse) channel activation | B-score at 10 µM | Q9QUQ5 | HEK293 TRPC4beta/mu-opioid, Fluo4 calcium fluorescence; active compounds read high | AID 2237 | actives 0.49% (n = 310,000);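 active means B-score above 5 SD of library B-scores, and initial fluorescence ratio not above library mean plus 5 SD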;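 further: positive B-score marks a calcium rise read as TRPC4 activation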
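System – HEK293 cells stably co-expressing mouse TRPC4beta and mu-opioid receptor · Signal – Fluo4 calcium-sensitive dye fluorescence, kinetic, 1 Hz baseline · Benchmarks – buffer (low) and maximal DAMGO (high) · Read-out – B score of integrated fluorescence ratio per well · Incubation – dye loading 45 min room temperature, 110 s kinetic read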
Numbers without * were called inactive; i = inactive.

SMILES | TRPC6 act | TRPC4 inh | TRPC4 potent | TRPC6 inhibitor | TRPC4 act
COc1ccc(OCC(O)CNCc2ccco2)cc1 (stereo unspecified) | i | i | i | i | i
O=C1N(Cc2ccc(F)cc2)CCN1c1ccc(F)cc1 | i | i | i | i | i
CC(C)(C)[C@@H]1C=C(C(=O)NC2CC2)O[C@H](OCc2ccc(CO)cc2)C1 | i | i | i | i | i
NNc1nnc2c3cc(F)ccc3n(Cc3ccccc3)c2n1 | i | i | i | i | i
COCCn1c(SCC(=O)N2CCc3ccccc3C2)nc2ccccc2c1=O | i | -5* | i | i | i
O=C1CCCc2nc(N3CCN(C(c4ccccc4)c4ccccc4)CC3)ncc21 | i | i | i | i | 43*
O=C(c1cccs1)c1no[n+]([O-])c1C(=O)c1cccs1 | i | i | i | i | 54*
COc1ccc(N2CCN(C(=O)CCCNC(=O)Cn3cnc4sc(C)c(C)c4c3=O)CC2)cc1 | i | i | i | i | i
Nc1nonc1OCCN1CCN(c2ccc([N+](=O)[O-])c3cccnc23)CC1 | i | i | 23* | i | 93*
CC(=O)c1sc(NC(=O)CSC(C)C(=O)Nc2cc(C)on2)nc1-c1ccccc1 (stereo unspecified) | i | i | i | i | i
O=C(Nc1ccc2nn(-c3ccccc3)nc2c1)c1ccc2c(c1)OCCO2 | i | i | i | i | i
CN1CCN(Cc2c(C(=O)N/N=C/c3cccc(Br)c3)nnn2-c2nonc2N)CC1 | i | i | i | i | 43*
O=c1c2c3c(sc2nc(NCCO)n1-c1ccccc1)CCCC3 | i | i | i | i | i
CCc1ccc(OCc2ccc(C(=O)NCc3ccccn3)o2)cc1 | i | i | 25* | i | i
CCOCCCNC(=O)/C(C#N)=C/c1ccc(Cl)c([N+](=O)[O-])c1 | i | i | 18* | i | i
O=C1/C(=C/c2cccs2)CCC/C1=C\c1cccs1 | i | i | i | i | i
Cc1ccc(C(=O)NC(=S)NNC(=O)c2ccccc2)cc1 | i | i | i | i | 90*
O=C(N/N=C/c1ccco1)C1COc2ccccc2O1 (stereo unspecified) | i | i | i | i | 111*
CCN(CC)CCCNC(=O)c1cc2c(-c3cccc(OC)c3)nn(C)c2s1 | i | i | 13* | i | 79*
Cn1c(=O)c2c(nc(N3CCOCC3)n2CC(=O)C23CC4CC(CC(C4)C2)C3)n(C)c1=O | i | i | i | i | i
COc1ccc(CSc2ncnc3sccc23)cc1F | i | i | i | i | i
CNC(=S)N1CCN(C(c2ccccc2)c2ccccc2)CC1 | i | -6* | i | i | 50*
O=[N+]([O-])c1ccc(Nc2nc(N/N=C/c3cccc(F)c3)nc(N3CCCC3)n2)cc1 | i | i | i | i | i
CCCCOc1ccc(CSCCN=C(N)N)cc1 | i | -6* | i | i | i
O=C(CCn1c(=O)oc2ccccc21)N1CCCCCC1 | i | i | i | i | i
SMILES | TRPC6 act | TRPC4 inh | TRPC4 potent | TRPC6 inhibitor | TRPC4 act
CC(C)(C)c1[nH]nc2c1C(C1C=CCCC1)C(C#N)=C(N)O2 (stereo unspecified) | i | i | i | i | i
O=C(NC1CCCC1)c1cc2cc(Br)ccc2o1 | i | i | i | i | i
CC(=O)NS(=O)(=O)c1ccc(NC(=O)c2ccc(-n3nc(C)cc3C)cc2)cc1 | i | i | i | i | i
Cc1ccc(Cl)c(OCCN2CCCC(C)C2)c1 (stereo unspecified) | i | i | 34* | i | i
O=C(COC(=O)c1ccc(S(=O)(=O)N2CCOCC2)cc1)NC1CCCCCCC1 | i | i | i | i | i
COCC(=O)NC1CC2CCCC(C1)N2Cc1ccccc1 (stereo unspecified) | i | i | i | i | i
CN(C)/C=C1/C(=O)N(c2ccc([N+](=O)[O-])cc2)N=C1c1ccccc1 | i | i | i | i | i
CCOC(=O)c1c(C)n(C)c2ccc(OCC(O)CNCCc3ccccc3)cc12 (stereo unspecified) | i | i | 21* | i | i
COc1ccc(Cl)cc1NC(=O)CNCC(c1ccccc1)N(C)C (stereo unspecified) | i | -7* | i | i | 49*
Cc1ccccc1C(=O)Nc1ccnn1C1CCN(C(=O)c2ccoc2)CC1 | i | i | i | i | i
O=C(c1ccccc1)N(Cc1ccc(F)cc1)Cc1nc2ccccc2c(=O)[nH]1 | i | i | 12* | i | i
C=CCn1cc(C(=O)N2CCN(CC)CC2)c(=O)c2cc(S(=O)(=O)N(CC)CC)ccc21 | i | i | i | i | i
CCCc1ccc(OCc2ccc(C(=O)N3CCSCC3)o2)cc1 | i | i | 20* | i | i
CC(Sc1cccc(C(F)(F)F)c1)C(=O)NC(N)=O (stereo unspecified) | i | i | i | i | i
C=CCn1c(SCCN2CCOCC2)nc2c1c(=O)[nH]c(=O)n2C | i | i | 23* | i | i
CCOC(=O)C1(Cc2cccc(F)c2)CCN(Cc2cnn(CC)c2)CC1 | i | i | i | i | 125*
C=CCSc1nc2c(c(=O)[nH]c(=O)n2C)n1C/C=C(/C)Cl | i | -7* | i | i | i
CC1(C)CC(=O)C(C(C2=C(O)CC(C)(C)CC2=O)c2ccc(Cl)c([N+](=O)[O-])c2)C(=O)C1 (stereo unspecified) | i | i | i | i | 46*
O=C(O)CC(c1cccc2ccccc12)N1Cc2ccccc2C1=O (stereo unspecified) | i | i | 34* | i | i
CN1CCN(c2ccc(NC(=O)COc3ccccc3)cc2Cl)CC1 | i | i | i | i | i
CCOC(=O)C1(Cc2ccccc2)CCN(Cc2csc(C(C)=O)c2)CC1 | i | i | i | i | i
CCCn1c(NCc2ccc(C)o2)nc2ccccc21 | i | -6* | i | i | i
